Hep lipid drop: modulators of hepatic lipid droplet formation; AML12 mouse hepatocytes, oleate lipid droplets, BODIPY imaging; actives 0.4% (n = 240,000); inhibition, % at 6.5 µM;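 active = lipid droplet intensity inhibited by at least 50%, with more than 500 cells counted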
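Assay system: AML12 mouse liver cells | Compound dosing: One dose, 6.5 µM compound | Read-out basis: Droplet intensity reduction, % inhibition | Measured by: Fluorescence imaging, 20x objective, two fields per well | Schedule: Overnight treatment with compound plus oleate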
MrgX1 agonist: agonists of human MrgX1 receptor; Q96LB2; MrgX1-HEK293 cells, Fluo-4 calcium fluorescence, agonist mode; active compounds read high; B-score at 10 µM; actives 0.44% (n = 310,000); AID 588627;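 active = calcium response B-score plate-corrected fluorescence ratio at least 3 library SD, with starting fluorescence B-score inside 5 SD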
Target sequence (Q96LB2 whole entry, looked up): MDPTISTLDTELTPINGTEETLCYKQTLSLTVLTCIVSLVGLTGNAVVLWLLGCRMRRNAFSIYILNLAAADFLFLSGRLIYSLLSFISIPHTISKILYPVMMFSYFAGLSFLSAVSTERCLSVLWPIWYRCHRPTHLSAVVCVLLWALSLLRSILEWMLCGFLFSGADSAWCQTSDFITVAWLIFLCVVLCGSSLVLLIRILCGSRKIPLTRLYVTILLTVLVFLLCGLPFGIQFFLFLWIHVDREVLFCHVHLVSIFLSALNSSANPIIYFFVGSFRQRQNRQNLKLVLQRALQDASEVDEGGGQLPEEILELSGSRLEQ
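Assay system: stable human MrgX1 HEK293 cell line. Quantity: 15,000 cells per well. Schedule: cells plated overnight, dye loaded 0.5 h 37 °C, 0.5 h room temperature. Detection: Fluo-4 NW calcium-flux fluorescence, kinetic read. Read-out basis: peak-minus-minimum fluorescence over baseline, converted to B scores. Control set: positive and negative control wells on each plate.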
MrgX1 antagonist: blocks BAM8-22 activation of human MrgX1 receptor. MRGX1-HEK293 calcium flux, Fluo-4, BAM8-22 antagonism; active compounds read low. B-score at 10 µM. actives 1.3% (n = 310,000). AID 588676;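 active = calcium-response B-score plate-corrected more than 3 library SD below zero, starting fluorescence within 5 deviations, no agonist response on first addition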;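 also: peak minus trough fluorescence over baseline after final BAM8-22 challenge near maximal dose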
MrgX1 allo act: allosterically activates human MrgX1 receptor signaling; Q96LB2; MrgX1-HEK293, Fluo-4 calcium flux, FDSS; active compounds read high; B-score at 10 µM; actives 0.63% (n = 310,000); AID 588675;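 active = plate-corrected calcium response at least 3 library SD above typical, normal starting fluorescence, not activating the receptor alone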;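 also: compound read alongside a low EC10 to EC30 dose of BAM8-22 agonist; peak minus trough fluorescence over baseline measured at the second addition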
RGS4 block: human RGS4 inhibition; P49798; HEK293 M3R/RGS4 inducible, Fluo-4 calcium flux; active compounds read high; triggered by carbachol at its EC20; B-score at 10 µM; actives 0.45% (n = 310,000); AID 463165;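 active = B-score, a plate-corrected calcium signal, over three deviations above library mean, with baseline fluorescence within five deviations of library mean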;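 also: RGS4 expression induced by doxycycline in cells with stable M3 receptor; B-score is computed from the integrated fluorescence ratio over baseline after carbachol; higher B-score means a larger calcium signal and so more RGS4 inhibition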
Target sequence (P49798 whole entry, looked up): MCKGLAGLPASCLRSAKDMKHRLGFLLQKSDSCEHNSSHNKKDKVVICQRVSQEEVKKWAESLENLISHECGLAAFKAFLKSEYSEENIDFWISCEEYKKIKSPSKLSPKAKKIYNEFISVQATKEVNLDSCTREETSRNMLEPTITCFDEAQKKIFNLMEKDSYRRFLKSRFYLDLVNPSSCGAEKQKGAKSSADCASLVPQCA
RGS4 act: RGS4 potentiation or activation | AID 463111 | HEK293 M3R/inducible RGS4, carbachol calcium flux Fluo4; active compounds read low | actives 0.92% (n = 310,000) | B-score at 10 µM;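 active = B-score of the integrated calcium signal more than 4 SD below the library mean, with starting fluorescence not abnormally high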;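 also: negative B-score means reduced calcium response which marks RGS4 activation or potentiation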
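Test system: HEK293 cells with stable M3R and inducible RGS4; also added: carbachol at ECmax as muscarinic agonist stimulus; schedule: dye loading 30 min 37 °C, buffer rest 30 min RT; technique: kinetic calcium fluorescence imaging with Fluo4-AM dye, 2 µM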
MrgX1 antag conf: reconfirmed antagonist of human MrgX1 receptor signaling. MrgX1-HEK293, BAM8-22 calcium flux, Fluo-4; active compounds read low. remaining BAM8-22 calcium response % of control (active compounds read low), % at 10 µM. actives 19% (n = 2,300). shares compounds with MrgX1 antagonist. AID 602420;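 active = remaining agonist calcium response no higher than 100% minus 3 SD of agonist-only control wells, with starting fluorescence near control levels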;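 also: agonist BAM8-22 given at a near maximal EC90 to ECmax level; peak minus minimum fluorescence divided by baseline after agonist addition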
HEK293 Ca flux: MrgX1 antagonist counter-screen hit in parental HEK293 cells | Fluo-4 calcium fluorescence, FDSS | fluorescence ratio F(max-min)/F0 at 10 µM | actives 2% (n = 4,000) | shares compounds with MrgX1 antagonist | AID 624111;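 active = duplicate-averaged calcium fluorescence ratio at least three times the standard deviation of buffer wells, a nonspecific response in parental cells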
HEK293 Ca counter: MrgX1 allosteric activator counter-screen hit in parental HEK293 cells; shares compounds with MrgX1 antagonist; parental HEK293 calcium flux, Fluo-4 fluorescence ratio; active compounds read high; fluorescence ratio F(max-min)/F0 at 10 µM; actives 0.4% (n = 4,000);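 active = calcium fluorescence ratio, averaged over duplicates, at least 3 SD of the buffer-well ratio, meaning a nonspecific response in receptor-free cells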;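 also: untransfected parental HEK293 lacking MrgX1 used as counterscreen for MrgX1 allosteric activators; fluorescence change taken during the second addition on a kinetic imager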
HEK293 Ca cntr2: MrgX1 activator counter-screen hit in parental HEK293 cells; shares compounds with MrgX1 antagonist; Fluo-4 calcium fluorescence (FDSS); active compounds read high; fluorescence ratio F(max-min)/F0 at 10 µM; actives 8.7% (n = 4,000); AID 624115;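 active = calcium fluorescence ratio at least three times the spread of buffer wells, meaning a non-specific response in parental cells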
Numbers without * were called inactive. Sampled rows, rich in hits. Any-hit rate of the full collection: about 3.8%.

What do the screens show for `COC(=O)c1ccccc1NC(=O)c1cc2sccc2n1C`?
Hep lipid drop: 9; MrgX1 agonist: inactive; MrgX1 antagonist: -7.3*; MrgX1 allo act: inactive; RGS4 block: inactive; RGS4 act: inactive; MrgX1 antag conf: 85%*; HEK293 Ca flux: inactive; HEK293 Ca counter: inactive; HEK293 Ca cntr2: inactive

What do the screens show for `CC(C)(C)NC(=O)CN(C(=O)c1snc(C(=O)NC2CCCCC2)c1N)c1ccccc1F`?
Hep lipid drop: 9; MrgX1 agonist: inactive; MrgX1 antagonist: inactive; MrgX1 allo act: inactive; RGS4 block: inactive; RGS4 act: inactive

What do the screens show for `Cc1cc(-c2ccccc2)nc(SCC(=O)N2CCCC2)n1`?
Hep lipid drop: -2; MrgX1 agonist: inactive; MrgX1 antagonist: -5.4*; MrgX1 allo act: inactive; RGS4 block: inactive; RGS4 act: inactive; MrgX1 antag conf: inactive; HEK293 Ca flux: inactive; HEK293 Ca counter: inactive; HEK293 Ca cntr2: inactive

How did COC(=O)c1ccccc1NC(=O)c1ccc2c(c1)OCCCO2 do in these assays?
Hep lipid drop: -6; MrgX1 agonist: inactive; MrgX1 antagonist: -10*; MrgX1 allo act: inactive; RGS4 block: inactive; RGS4 act: inactive; MrgX1 antag conf: inactive; HEK293 Ca flux: inactive; HEK293 Ca counter: inactive; HEK293 Ca cntr2: inactive

How did COc1cc(/C=C2\SC(=S)N(NS(=O)(=O)c3ccc(C)cc3)C2=O)cc(OC)c1OC do in these assays?
Hep lipid drop: -10; MrgX1 agonist: inactive; MrgX1 antagonist: inactive; MrgX1 allo act: inactive; RGS4 block: inactive; RGS4 act: inactive

How did CCCN(CCC)CCCNC(=O)Cn1cnc2sc(C)c(S(=O)(=O)N3CCOCC3)c2c1=O do in these assays?
Hep lipid drop: 19; MrgX1 agonist: inactive; MrgX1 antagonist: inactive; MrgX1 allo act: inactive; RGS4 block: inactive; RGS4 act: inactive

Results for Nc1nccnc1C(=O)OCC(=O)NCCc1ccc(S(N)(=O)=O)cc1 ?
MrgX1 agonist: inactive; MrgX1 antagonist: inactive; MrgX1 allo act: inactive; RGS4 block: inactive; RGS4 act: inactive

How did CCCCCn1c(=O)c(-c2nc3ccccc3[nH]2)c(O)c2ccccc21 do in these assays?
Hep lipid drop: 19; MrgX1 agonist: inactive; MrgX1 antagonist: inactive; MrgX1 allo act: inactive; RGS4 block: inactive; RGS4 act: inactive

What do the screens show for `COCCCN(C(=S)Nc1cc(Cl)cc(Cl)c1)C(C)c1ccccn1` (stereo not drawn)?
Hep lipid drop: 5; MrgX1 agonist: inactive; MrgX1 antagonist: inactive; MrgX1 allo act: inactive; RGS4 block: inactive; RGS4 act: inactive

Results for COc1ccc(-c2csc(NC(=O)CSc3nc(C)nc4sc(C(=O)O)c(C)c34)n2)cc1 ?
Hep lipid drop: 48; MrgX1 agonist: inactive; MrgX1 antagonist: -6.4*; MrgX1 allo act: inactive; RGS4 block: inactive; RGS4 act: inactive; MrgX1 antag conf: 72%*; HEK293 Ca flux: inactive; HEK293 Ca counter: inactive; HEK293 Ca cntr2: inactive

What do the screens show for `CC(CSc1nc2ccccc2s1)Cn1c(N2CCCC2)nc2c1c(=O)[nH]c(=O)n2C` (stereo not drawn)?
Hep lipid drop: 0; MrgX1 agonist: inactive; MrgX1 antagonist: inactive; MrgX1 allo act: inactive; RGS4 block: inactive; RGS4 act: inactive

What do the screens show for `O=C(Cn1c(C(F)(F)F)nc2ccccc21)Nc1ccccc1C(=O)O`?
Hep lipid drop: 10; MrgX1 agonist: inactive; MrgX1 antagonist: -5.8*; MrgX1 allo act: inactive; RGS4 block: inactive; RGS4 act: inactive; MrgX1 antag conf: inactive; HEK293 Ca flux: inactive; HEK293 Ca counter: inactive; HEK293 Ca cntr2: inactive

What do the screens show for `CCOc1ccc(NS(=O)(=O)c2ccc(C(=O)NCC3(N(C)C)CCCCC3)cc2)cc1`?
MrgX1 agonist: inactive; MrgX1 antagonist: inactive; MrgX1 allo act: inactive; RGS4 block: inactive; RGS4 act: inactive

Results for O=C(c1ccc(Cl)c(S(=O)(=O)N2CCOCC2)c1)N1CCN(c2ccccc2)CC1 ?
Hep lipid drop: 16; MrgX1 agonist: inactive; MrgX1 antagonist: -4.6*; MrgX1 allo act: inactive; RGS4 block: inactive; RGS4 act: inactive; MrgX1 antag conf: inactive; HEK293 Ca flux: inactive; HEK293 Ca counter: inactive; HEK293 Ca cntr2: inactive

Results for COc1ccc(C(=O)COC(=O)CCN2C(=O)C3C4CC(C(Br)C4Br)C3C2=O)cc1 (stereo not drawn) ?
MrgX1 agonist: inactive; MrgX1 antagonist: -5.4*; MrgX1 allo act: inactive; RGS4 block: inactive; RGS4 act: inactive; MrgX1 antag conf: inactive; HEK293 Ca flux: inactive; HEK293 Ca counter: inactive; HEK293 Ca cntr2: inactive

What do the screens show for `O=C(NC1CC1)c1cc2c(s1)-c1ccccc1OC2`?
MrgX1 agonist: inactive; MrgX1 antagonist: -5.2*; MrgX1 allo act: inactive; RGS4 block: inactive; RGS4 act: inactive; MrgX1 antag conf: inactive; HEK293 Ca flux: inactive; HEK293 Ca counter: inactive; HEK293 Ca cntr2: inactive

How did Cc1nn(C)c(-c2n[nH]c(=S)n2-c2ccccc2)c1Cl do in these assays?
Hep lipid drop: 7; MrgX1 agonist: inactive; MrgX1 antagonist: -4.7*; MrgX1 allo act: inactive; RGS4 block: inactive; RGS4 act: inactive; MrgX1 antag conf: inactive; HEK293 Ca flux: inactive; HEK293 Ca counter: inactive; HEK293 Ca cntr2: inactive

Results for COC(OC)c1ccnc(-c2ccc(OC(=O)c3ccccc3)cc2)n1 ?
Hep lipid drop: -8; MrgX1 agonist: inactive; MrgX1 antagonist: -9.2*; MrgX1 allo act: inactive; RGS4 block: inactive; RGS4 act: inactive; MrgX1 antag conf: inactive; HEK293 Ca flux: inactive; HEK293 Ca counter: inactive; HEK293 Ca cntr2: inactive

How did CC(=O)Cc1nsc(NC(=O)c2ccc(-c3ccc(Cl)cc3Cl)o2)n1 do in these assays?
MrgX1 agonist: inactive; MrgX1 antagonist: inactive; MrgX1 allo act: inactive; RGS4 block: inactive; RGS4 act: inactive
